# Test system: Mus musculus
# Experiment: Reduction of blood flow to tumor in MHEC5-T xenografted SCID mouse at 100 mg/kg, ip after 24 hrs
# Format: functional
# Parameters: scale not given: the % may be the effect or the level left
# Conditions: route intraperitoneal
# How it was run: (§1)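 SCID mice bearing flank MHEC5-T tumours (cultured cells injected into right flank), dosed ip at 10 or 100 mg/kg once tumours reached 300 mm3 without necrosis. At 24 h, diluted fluorescent microbeads (1:6 in saline) injected iv via tail vein; mice killed 3 min later. 8 µm cryosections of tumour and normal organs imaged by fluorescence microscopy; three sections from three tumours per group; vehicle controls.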
row,SMILES,Activity [%]
1,COc1cc(N)c(/C=C\c2cc(OC)c(OC)c(OC)c2)cc1[N+](=O)[O-],0
2,COc1cc(N)c(/C=C\c2cc(OC)c(OC)c(OC)c2)cc1[N+](=O)[O-].Cl,13.7
3,COc1cc(/C=C\c2cc(N)c(OC)c(N)c2)cc(OC)c1OC.Cl.Cl,6
4,COc1cc(/C=C\c2cc(N)c(OC)c(N)c2)cc(OC)c1OC,4.6
5,COc1cc(/C=C\c2ccc(OC)c(OP(=O)([O-])[O-])c2OP(=O)([O-])[O-])cc(OC)c1OC.[Na+].[Na+].[Na+].[Na+],99
6,COc1ccc(/C=C\c2cc(OC)c(OC)c(OC)c2)cc1OP(=O)([O-])[O-].[Na+].[Na+] [FOSBRETABULIN DISODIUM],88

# Test system: not listed separately
# Experiment: Cytotoxicity against mouse MHEC5-T cells after 1 hr by MTT assay
# Format: functional, cell-based
# Conditions: not given
# How it was run: (§2)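 Mouse heart endothelioma MHEC5-T cells exposed to serial dilutions of compound; viability read by MTT reduction after incubation at 37 °C for 1 h or 5 days exposure. IC50 = concentration reducing viability by 50% versus untreated control.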
row,SMILES,IC50 [µM]
1,COc1ccc(/C=C\c2cc(OC)c(OC)c(OC)c2)c(N)c1N,2.4
2,COc1cc(N)c(/C=C\c2cc(OC)c(OC)c(OC)c2)cc1[N+](=O)[O-],37.7
3,COc1cc(/C=C\c2cc(N)c(OC)c(N)c2)cc(OC)c1OC.Cl.Cl,> 44.8
4,COc1cc(/C=C\c2ccc(OC)c(OP(=O)([O-])[O-])c2OP(=O)([O-])[O-])cc(OC)c1OC.[Na+].[Na+].[Na+].[Na+],3.2
5,COc1ccc(/C=C\c2cc(OC)c(OC)c(OC)c2)cc1OP(=O)([O-])[O-].[Na+].[Na+] [FOSBRETABULIN DISODIUM],0.8

# Test system: not listed separately
# Experiment: Cytotoxicity against mouse MHEC5-T cells after 5 days by MTT assay
# Format: functional, cell-based
# Conditions: 120 h
# How it was run: as §2
row,SMILES,IC50 [nM]
1,COc1ccc(/C=C\c2cc(OC)c(OC)c(OC)c2)c(N)c1N,4.3
2,COc1cc(N)c(/C=C\c2cc(OC)c(OC)c(OC)c2)cc1[N+](=O)[O-],> 1400
3,COc1cc(/C=C\c2cc(N)c(OC)c(N)c2)cc(OC)c1OC.Cl.Cl,> 1400
4,COc1cc(/C=C\c2ccc(OC)c(OP(=O)([O-])[O-])c2OP(=O)([O-])[O-])cc(OC)c1OC.[Na+].[Na+].[Na+].[Na+],4.6
5,COc1ccc(/C=C\c2cc(OC)c(OC)c(OC)c2)cc1OP(=O)([O-])[O-].[Na+].[Na+] [FOSBRETABULIN DISODIUM],2

# Test system: P388
# Experiment: Growth inhibition of mouse P388 cells
# Format: functional
# Conditions: read-out: ED50 (the source's name)
row,SMILES,EC50 [µM]
1,COc1cc(N)c(/C=C\c2cc(OC)c(OC)c(OC)c2)cc1[N+](=O)[O-].Cl,6.6
2,COc1cc(/C=C\c2cc(N)c(OC)c(N)c2)cc(OC)c1OC,5.2
3,COc1cc(/C=C\c2ccc(OC)c(OP(=O)([O-])[O-])c2OP(=O)([O-])[O-])cc(OC)c1OC.[Na+].[Na+].[Na+].[Na+],< 0.01
4,COc1ccc(/C=C\c2cc(OC)c(OC)c(OC)c2)cc1OP(=O)([O-])[O-].[Na+].[Na+] [FOSBRETABULIN DISODIUM],0.0004

# Test system: not listed separately
# Experiment: Inhibition of calf tubulin polymerization
# Parameters: species or system Bos taurus
# Conditions: not given
# How it was run: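 Tubulin purified from calf brain; polymerization followed turbidimetrically at 350 nm. IC50 obtained from the data by nonlinear regression.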
row,SMILES,IC50 [µM]
1,COc1cc([N+](=O)[O-])c(/C=C\c2cc(OC)c(OC)c(OC)c2)cc1N,> 40
2,COc1cc(/C=C\c2ccc(OC)c([N+](=O)[O-])c2[N+](=O)[O-])cc(OC)c1OC,> 40
3,COc1ccc(/C=C\c2cc(OC)c(OC)c(OC)c2)c(N)c1N,2.8
4,COc1cc(N)c(/C=C\c2cc(OC)c(OC)c(OC)c2)cc1[N+](=O)[O-],31
5,COc1cc(/C=C\c2cc(N)c(OC)c(N)c2)cc(OC)c1OC.Cl.Cl,> 40

# Test system: BXPC-3
# Experiment: Cytotoxicity against human BXPC3 cells after 48 hrs by SRB assay
# Format: functional
# Conditions: not given
# How it was run: (§3)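 Cells grown in RPMI1640 with 5% fetal bovine serum were seeded and incubated 24 h, then exposed to serial dilutions for 48 h. Plates were fixed with trichloroacetic acid, stained with sulforhodamine B and read by plate reader. GI50 is the concentration giving a 50% reduction in net protein increase, calculated from optical density data.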
row,SMILES,GI50 [nM]
1,COc1ccc(/C=C\c2cc(OC)c(OC)c(OC)c2)c(N)c1N,7.9
2,COc1cc(N)c(/C=C\c2cc(OC)c(OC)c(OC)c2)cc1[N+](=O)[O-],3200
3,COc1cc(N)c(/C=C\c2cc(OC)c(OC)c(OC)c2)cc1[N+](=O)[O-].Cl,1200

# Same assay, conditions: Homo sapiens, BXPC-3, 48 h
row,SMILES,GI50 [nM]
1,COc1cc([N+](=O)[O-])c(/C=C\c2cc(OC)c(OC)c(OC)c2)cc1N,2700
2,COc1cc(/C=C\c2ccc(OC)c([N+](=O)[O-])c2[N+](=O)[O-])cc(OC)c1OC,2100
3,COc1cc(/C=C\c2cc(N)c(OC)c(N)c2)cc(OC)c1OC,1500

# Test system: MCF7
# Experiment: Cytotoxicity against human MCF7 cells after 48 hrs by SRB assay
# Format: functional
# Conditions: not given
# How it was run: as §3
row,SMILES,GI50 [nM]
1,COc1ccc(/C=C\c2cc(OC)c(OC)c(OC)c2)c(N)c1N,6.2
2,COc1cc(N)c(/C=C\c2cc(OC)c(OC)c(OC)c2)cc1[N+](=O)[O-],2600

# Same assay, conditions: Homo sapiens, MCF7, 48 h
row,SMILES,GI50 [nM]
1,COc1cc([N+](=O)[O-])c(/C=C\c2cc(OC)c(OC)c(OC)c2)cc1N,2600
2,COc1cc(/C=C\c2ccc(OC)c([N+](=O)[O-])c2[N+](=O)[O-])cc(OC)c1OC,2300
3,COc1cc(N)c(/C=C\c2cc(OC)c(OC)c(OC)c2)cc1[N+](=O)[O-].Cl,1500
4,COc1cc(/C=C\c2cc(N)c(OC)c(N)c2)cc(OC)c1OC,1500

# Test system: SF-268
# Experiment: Cytotoxicity against human SF268 cells after 48 hrs by SRB assay
# Format: functional
# Conditions: not given
# How it was run: as §3
row,SMILES,GI50 [nM]
1,COc1ccc(/C=C\c2cc(OC)c(OC)c(OC)c2)c(N)c1N,8.3
2,COc1cc(N)c(/C=C\c2cc(OC)c(OC)c(OC)c2)cc1[N+](=O)[O-],2600
3,COc1cc(N)c(/C=C\c2cc(OC)c(OC)c(OC)c2)cc1[N+](=O)[O-].Cl,1200

# Same assay, conditions: Homo sapiens, SF-268, 48 h
row,SMILES,GI50 [nM]
1,COc1cc([N+](=O)[O-])c(/C=C\c2cc(OC)c(OC)c(OC)c2)cc1N,2800
2,COc1cc(/C=C\c2ccc(OC)c([N+](=O)[O-])c2[N+](=O)[O-])cc(OC)c1OC,2500
3,COc1cc(/C=C\c2cc(N)c(OC)c(N)c2)cc(OC)c1OC,1500

# Test system: NCI-H460
# Experiment: Cytotoxicity against human NCIH460 cells after 48 hrs by SRB assay
# Format: functional
# Conditions: not given
# How it was run: as §3
row,SMILES,GI50 [nM]
1,COc1ccc(/C=C\c2cc(OC)c(OC)c(OC)c2)c(N)c1N,18
2,COc1cc(N)c(/C=C\c2cc(OC)c(OC)c(OC)c2)cc1[N+](=O)[O-],3600

# Same assay, conditions: Homo sapiens, NCI-H460, 48 h
row,SMILES,GI50 [nM]
1,COc1cc([N+](=O)[O-])c(/C=C\c2cc(OC)c(OC)c(OC)c2)cc1N,2500
2,COc1cc(/C=C\c2ccc(OC)c([N+](=O)[O-])c2[N+](=O)[O-])cc(OC)c1OC,370
3,COc1cc(N)c(/C=C\c2cc(OC)c(OC)c(OC)c2)cc1[N+](=O)[O-].Cl,4300
4,COc1cc(/C=C\c2cc(N)c(OC)c(N)c2)cc(OC)c1OC,2400

# Test system: KM-20L2
# Experiment: Cytotoxicity against human KM20L2 cells after 48 hrs by SRB assay
# Format: functional
# Conditions: not given
# How it was run: as §3
row,SMILES,GI50 [nM]
1,COc1ccc(/C=C\c2cc(OC)c(OC)c(OC)c2)c(N)c1N,25
2,COc1cc(N)c(/C=C\c2cc(OC)c(OC)c(OC)c2)cc1[N+](=O)[O-],3500
3,COc1cc(N)c(/C=C\c2cc(OC)c(OC)c(OC)c2)cc1[N+](=O)[O-].Cl,980

# Same assay, conditions: Homo sapiens, KM-20L2, 48 h
row,SMILES,GI50 [nM]
1,COc1cc([N+](=O)[O-])c(/C=C\c2cc(OC)c(OC)c(OC)c2)cc1N,3500
2,COc1cc(/C=C\c2ccc(OC)c([N+](=O)[O-])c2[N+](=O)[O-])cc(OC)c1OC,330
3,COc1cc(/C=C\c2cc(N)c(OC)c(N)c2)cc(OC)c1OC,1100

# Test system: DU-145
# Experiment: Cytotoxicity against human DU145 cells after 48 hrs by SRB assay
# Format: functional
# Conditions: not given
# How it was run: as §3
row,SMILES,GI50 [nM]
1,COc1ccc(/C=C\c2cc(OC)c(OC)c(OC)c2)c(N)c1N,18
2,COc1cc(N)c(/C=C\c2cc(OC)c(OC)c(OC)c2)cc1[N+](=O)[O-],3600

# Same assay, conditions: Homo sapiens, DU-145, 48 h
row,SMILES,GI50 [nM]
1,COc1cc([N+](=O)[O-])c(/C=C\c2cc(OC)c(OC)c(OC)c2)cc1N,3300
2,COc1cc(/C=C\c2ccc(OC)c([N+](=O)[O-])c2[N+](=O)[O-])cc(OC)c1OC,200
3,COc1cc(N)c(/C=C\c2cc(OC)c(OC)c(OC)c2)cc1[N+](=O)[O-].Cl,3500
4,COc1cc(/C=C\c2cc(N)c(OC)c(N)c2)cc(OC)c1OC,2100

# Test system: Mus musculus
# Experiment: Reduction of blood flow to tumor in MHEC5-T xenografted SCID mouse at 10 mg/kg, ip after 24 hrs
# Format: functional
# Parameters: scale not given: the % may be the effect or the level left
# Conditions: route intraperitoneal
# How it was run: as §1
row,SMILES,Activity [%]
1,COc1ccc(/C=C\c2cc(OC)c(OC)c(OC)c2)c(N)c1N,40
2,COc1cc(N)c(/C=C\c2cc(OC)c(OC)c(OC)c2)cc1[N+](=O)[O-],0
3,COc1cc(N)c(/C=C\c2cc(OC)c(OC)c(OC)c2)cc1[N+](=O)[O-].Cl,0
4,COc1cc(/C=C\c2cc(N)c(OC)c(N)c2)cc(OC)c1OC.Cl.Cl,0
5,COc1cc(/C=C\c2cc(N)c(OC)c(N)c2)cc(OC)c1OC,3.1
6,COc1cc(/C=C\c2ccc(OC)c(OP(=O)([O-])[O-])c2OP(=O)([O-])[O-])cc(OC)c1OC.[Na+].[Na+].[Na+].[Na+],70
7,COc1ccc(/C=C\c2cc(OC)c(OC)c(OC)c2)cc1OP(=O)([O-])[O-].[Na+].[Na+] [FOSBRETABULIN DISODIUM],10
